According to ChEMBL document CHEMBL3751842, “Novel triazolothiadiazines act as potent anticancer agents in liver cancer cells through Akt and ASK-1 proteins” (Bioorg Med Chem, 2016):
Activity calls are given as the source filed them. The rule behind the calls is not given here.

Legend:
MCF7 = assay: Cytotoxicity against human MCF7 cells assessed as growth inhibition after 72 hrs by sulforhodamine B assay; type: functional, cell-based; conditions: Homo sapiens, MCF7, 72 h; read-out: IC50
In short: (§1)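 Cells were grown at 37°C, 5% CO2 in DMEM with 10% FBS. They were seeded at 1000–3000 cells/well, grown 24 h, then exposed to compound at 2.5–40 µM for 72 h. Cells were fixed in 10% TCA for 1 h at 4°C, stained with 0.4% SRB in 1% acetic acid for 10 min, and the dye solubilized in 10 mM Tris. Absorbance was read at 515 nm; runs were in triplicate; IC50 was calculated, with fits of R2 0.8–1 accepted.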

[1] = Cytotoxicity against human HCT116 cells assessed as growth inhibition after 72 hrs by sulforhodamine B assay; type: functional, cell-based, HCT-116; conditions: Homo sapiens, HCT-116, 72 h; read-out: IC50; in short: as §1
Huh-7 = assay: Induction of apoptosis in human HuH7 cells assessed as PARP cleavage after 24 to 48 hrs by Western blot analysis; type: functional, cell-based
In short: (§2)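 Cells were exposed to compound or DMSO control for 24 or 48 h. Lysates were loaded at […] protein per lane and immunoblotted with antibodies diluted 1:100 to 1:500 in 5% BSA-TBS-T. Targets were p-Akt (Ser473), Akt, p-GSK3-α/β (Ser21/9), GSK3-α/β, SAPK/JNK, p-SAPK/JNK (Thr183/Tyr185), PARP, p-β-catenin, β-catenin, cyclin D1, p-ASK1 (S83) and p-ASK1 (S966). Actin served as the loading control.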

[2] = biological target: T1, Catenin beta-1 (Homo sapiens) (UniProt P35222); assay: Induction of beta-catenin phosphorylation in human Mahlavu cells after 24 to 48 hrs by Western blot analysis; type: cell-based; in short: as §2
T1 sequence (whole entry): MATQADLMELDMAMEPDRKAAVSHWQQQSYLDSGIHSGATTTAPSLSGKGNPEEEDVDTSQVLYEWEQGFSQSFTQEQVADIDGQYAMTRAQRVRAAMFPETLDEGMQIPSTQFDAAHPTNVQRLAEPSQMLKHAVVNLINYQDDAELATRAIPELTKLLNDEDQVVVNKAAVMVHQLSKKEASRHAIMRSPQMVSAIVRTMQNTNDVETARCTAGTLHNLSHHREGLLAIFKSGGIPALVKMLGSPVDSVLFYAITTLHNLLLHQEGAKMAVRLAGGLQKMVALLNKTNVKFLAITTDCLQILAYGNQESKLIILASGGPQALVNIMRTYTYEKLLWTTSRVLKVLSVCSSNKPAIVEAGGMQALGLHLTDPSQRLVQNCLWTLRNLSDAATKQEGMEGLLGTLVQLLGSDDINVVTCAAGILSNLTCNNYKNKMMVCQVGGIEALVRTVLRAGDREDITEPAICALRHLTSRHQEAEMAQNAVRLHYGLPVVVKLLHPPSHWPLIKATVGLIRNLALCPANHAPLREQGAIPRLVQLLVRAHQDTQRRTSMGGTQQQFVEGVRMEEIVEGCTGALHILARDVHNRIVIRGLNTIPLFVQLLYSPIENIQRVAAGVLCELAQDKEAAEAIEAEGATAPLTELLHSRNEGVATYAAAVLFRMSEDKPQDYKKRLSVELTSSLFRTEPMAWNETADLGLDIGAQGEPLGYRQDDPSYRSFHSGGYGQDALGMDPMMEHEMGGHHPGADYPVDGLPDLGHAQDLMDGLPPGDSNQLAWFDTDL

[3] = biological target: Glycogen synthase kinase-3 beta (Homo sapiens) (UniProt P49841); assay: Inhibition of GSK3beta phosphorylation in human Mahlavu cells after 24 to 48 hrs by Western blot analysis; type: cell-based; in short: as §2
Glycogen synthase kinase-3 beta (Homo sapiens), sequence (P49841 whole entry, looked up): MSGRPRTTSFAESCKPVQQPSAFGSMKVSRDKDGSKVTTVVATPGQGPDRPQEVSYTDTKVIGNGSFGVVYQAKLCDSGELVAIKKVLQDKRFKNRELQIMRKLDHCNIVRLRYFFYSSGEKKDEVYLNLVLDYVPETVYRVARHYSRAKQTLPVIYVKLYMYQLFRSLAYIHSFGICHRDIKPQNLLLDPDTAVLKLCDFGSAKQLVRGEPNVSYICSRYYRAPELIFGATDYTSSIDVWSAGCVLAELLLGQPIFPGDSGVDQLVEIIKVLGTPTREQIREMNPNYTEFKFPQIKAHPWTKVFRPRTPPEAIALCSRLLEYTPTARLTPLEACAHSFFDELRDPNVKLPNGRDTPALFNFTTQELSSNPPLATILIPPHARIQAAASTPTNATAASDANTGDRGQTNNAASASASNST

Activity [2]	inhibition [3]	SMILES	IC50 (MCF7)	IC50 [1]	Activity (Huh-7)
Active	Active	COc1ccc(C2=Nn3c(nnc3C(C)c3ccc(CC(C)C)cc3)SC2)cc1 (stereo not given)	5.2 µM	4.2 µM	Active
Active	Active	Cc1ccc(C2=Nn3c(nnc3C(C)c3ccc(CC(C)C)cc3)SC2)cc1 (stereo not given)	6.3 µM	4 µM	Active
